Source: PubChem BioAssay (several laboratories)
Compounds with a hit are over-represented: about 2.1% of the library has one in this group of screens.
aDG glyco act = alpha-DG glycosylation activation. Pro5-aDG cells, alpha-DG glycosylation AlphaScreen (IIH6); 0% Pro5, 100% B10-LARGE cell signal. activation, % at 10 µM. 360,000 compounds, 0.22% hits. AID 624168;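 active means activation of at least 8% versus controls, or a plate z-score of at least 8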;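 further: Pro5 are CHO cells carrying HIG-tagged alpha-DG that lacks glycosylation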
PfG6PD inh = PfG6PD (Plasmodium falciparum) enzyme inhibition. PfGluPho enzyme, NADPH resazurin-diaphorase fluorescence. 350,000 compounds, 0.78% hits. inhibition, % at 20 µM;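 active means inhibition reaching at least a set limit at 20 µM in the primary screen, cut at about 59% in these data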;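 further: 0% = DMSO wells with substrate and 100% = DMSO wells lacking glucose-6-phosphate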
HKDC1 inh = HKDC1 (human) hexokinase inhibition. recombinant HKDC1, G6PDH/diaphorase resazurin coupled fluorescence. inhibition, % at 20 µM. 340,000 compounds, 0.16% hits. AID 493160;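 active means inhibition above about 35% when tested at 20 µM, limit read from the data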;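 further: plate controls were DMSO wells with enzyme for no effect and DMSO wells lacking enzyme for full effect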
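System: Recombinant HKDC1 hexokinase | Amount: HKDC1 at 5 µg/mL | Reagent: Glucose with 1 mM ATP | Doses: Single 20 µM dose | Incubation: Reaction time 90 min, room temperature, protected from light | Signal: Coupled resazurin fluorescence, excitation 525 nm, emission 613 nm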
Beta2AR agonist = human beta-2 adrenergic receptor agonism by FAP; Am2.2-beta2AR cells, FAP receptor internalization, flow cytometry; 340,000 compounds, 0.43% hits; response, % (test concentration not listed);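 active means response above a set limit, near 3 SD of response in nonfluorescent compounds, cut at about 42% in these data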
Target sequence (P07550 whole entry, looked up): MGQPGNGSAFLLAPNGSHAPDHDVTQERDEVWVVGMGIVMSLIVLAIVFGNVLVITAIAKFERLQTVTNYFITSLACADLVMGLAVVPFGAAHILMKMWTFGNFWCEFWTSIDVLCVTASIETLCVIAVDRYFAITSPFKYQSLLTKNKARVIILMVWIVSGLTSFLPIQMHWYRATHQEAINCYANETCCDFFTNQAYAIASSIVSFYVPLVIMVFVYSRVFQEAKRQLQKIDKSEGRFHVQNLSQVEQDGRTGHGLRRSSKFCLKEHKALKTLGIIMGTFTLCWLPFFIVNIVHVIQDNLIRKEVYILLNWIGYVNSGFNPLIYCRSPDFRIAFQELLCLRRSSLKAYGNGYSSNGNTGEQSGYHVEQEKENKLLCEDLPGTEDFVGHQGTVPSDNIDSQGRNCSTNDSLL
UCH37 inh = human UCH37 deubiquitinating enzyme inhibition; Q9Y5K5; purified proteasome/UCH37, Ub-AMC cleavage fluorescence; inhibition, % (test concentration not listed); 330,000 compounds, 0.33% hits; AID 588478;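 active means mean inhibition over replicate wells above about 20%, limit read from the data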;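 further: 0% = compound-free wells with enzyme and 100% = wells lacking proteasome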
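System: Proteasome-associated human UCH37 deubiquitinase; Input: 0.15 nM proteasome in added enzyme buffer; Also added: Ub-AMC substrate from 1 µM stock; Incubation: 30 min compound-proteasome preincubation then 25 min substrate reaction, room temperature; Detection: fluorescence, ex 355 nm, em 460 nm; Read-out: % inhibition of Ub-AMC cleavage fluorescence; Benchmarks: no-proteasome and no-compound wells.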
H9c2 protect = modulators protecting cardiomyocytes from myocardial damage | H9c2 cardiomyocytes, H2O2 injury protection, ATPLite, 2 h | protection from H2O2 cell death, % at 20 µM | 360,000 compounds, 0.63% hits | AID 588492;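 active means compounds giving at least 50% protection of heart cells from peroxide-induced death in the single-dose screen, raw or plate-pattern-corrected value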;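 further: 0% = DMSO wells with peroxide and 100% = DMSO wells without peroxide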
aDG glyco conf = confirmation of alpha dystroglycan glycosylation activators; shares compounds with aDG glyco act; Pro5-aDG cells, alpha-DG glycosylation, IIH6 AlphaLISA; scaled to LARGE-overexpressing B10 cells as 100%; activation, % at 10 µM (by protocol); 600 compounds, 17% hits;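 active means activation of at least 7% in one or more replicates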;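 further: cells exposed to compound for two days before detection; 0% = DMSO-treated Pro5 cells and 100% = DMSO-treated B10-LARGE cells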
Starred values were filed as active, the others as inactive; . = no result given.

SMILES	aDG glyco act	PfG6PD inh	HKDC1 inh	Beta2AR agonist	UCH37 inh	H9c2 protect	aDG glyco conf
O=C(NN=Cc1ccc(OC(=O)c2cccc(Br)c2)cc1)c1cccnc1	.	.	.	.	3	.	.
CCCCn1c(/N=C/c2ccc(N(C)C)cc2)nc2ccccc21	4.9*	9	0	-15	.	-8	-1
Cc1sc2ncnc(NCC(O)c3ccccc3)c2c1C (stereo not drawn)	2.7*	-3	-4	0	2	-11	1
O=C(NCc1cccc(OC(F)(F)F)c1)c1cccc2c1C(=O)c1ccc(-c3ccc(F)cc3OCc3ccccc3)cc1S2(=O)=O	0	9	-12	-7	1	-6	.
CCc1ccc(S(=O)(=O)N=C2C=CC(=O)c3ccccc32)cc1	.	.	.	.	8	.	.
Cc1ccc(C)c(N2CCN(C(=O)Nc3ccc4c(c3)N(C)C(=O)CS4)CC2)c1	6.7*	16	-3	11	2	-6	0
CCn1c(SCC(=O)NC2(C#N)CCCCC2)nc2ccccc2c1=O	4.0*	-10	-2	1	2	2	0
COc1ccc(C=NNC(=O)c2ccc3c(c2)OCO3)cc1	.	.	.	.	-42	.	.
Cc1nc2c(n1O)CCCC2=NO	.	.	.	.	0	.	.
CC(=NOC(=O)CC(C)C)c1cc(-c2ccc(Cl)cc2)no1	.	.	.	.	0	.	.
Cc1ccc(N(CC(=O)Nc2cc(C)cc(C)c2)S(=O)(=O)c2c(C)noc2C)cc1	7.6*	9	1	15	1	-12	1
O=C(CSc1ccc(C=NNC(=O)c2cccc(F)c2)o1)Nc1ccccc1	.	.	.	.	-4	.	.
C=CCNC(=S)N/N=C(\C)c1ccc(OC)cc1	12*	6	-13	2	.	-7	1
Cc1cc(C)cc(NC(=O)C2CCCN(S(=O)(=O)c3c(C)noc3C)C2)c1 (stereo not drawn)	3.1*	17	2	10	3	-2	0
O=C(/C=C/c1ccccc1)NC(NC(=S)Nc1cccc(Cl)c1)C(Cl)(Cl)Cl (stereo not drawn)	2	-5	0	-2	3	-30	.
CCOc1ccc(C(=O)NC(=S)Nc2ccccc2N2CCCCC2)cc1[N+](=O)[O-]	0	-1	8	0	4	-16	.
CCN1C(=O)C(NC(C)=O)c2cc(Br)ccc21 (stereo not drawn)	0	-3	-5	2	4	12	.
CCCC(=NNC(=O)c1ccccc1C)c1ccccc1	.	.	.	.	5	.	.
N#C/C(=C\c1cccc(Cl)c1)c1n[nH]c(Cn2cncn2)n1	2.9*	-19	-4	1	0	-3	0
CCn1c(=N)n(CC(=O)c2ccc(Cl)c(Cl)c2)c2ccccc21	8.0*	52	-1	8	5	-6	9.1*
CN(C)c1ccc(C(=O)Nc2nc3c(s2)CCCC3)cc1	1	55	-2	4	-6	-16	.
COc1ccc(CCN(C)C(=O)c2cc(-c3ccccc3)nc3ccc(C)cc23)cc1OC	7.8*	4	5	0	1	0	0
Cc1ccccc1C=NNC(=O)c1ccc(-n2cnnn2)cc1	.	.	.	.	1	.	.
Cc1ccccc1CSc1nnc([C@@H]2CCCN2)o1	4.8*	-2	-1	5	0	-4	0
O=C(COC(=O)c1cccc(Br)c1)NCCNC(=O)COC(=O)c1cccc(Br)c1	7.4*	14	-1	-5	0	2	0
SMILES	aDG glyco act	PfG6PD inh	HKDC1 inh	Beta2AR agonist	UCH37 inh	H9c2 protect	aDG glyco conf
O=C(NN=Cc1cccc(OC(=O)c2ccc3c(c2)OCO3)c1)c1cncc(Br)c1	.	.	.	.	4	.	.
CC(C)NC(=O)Cn1cc(C(=O)C2CC2)c2ccccc21	11*	3	-11	-6	6	2	0
C/C(=N/NC(=O)C(O)(c1ccccc1)c1ccccc1)c1ccc([N+](=O)[O-])o1	8.2*	15	1	1	.	-11	3.7*
NC(=NC(=O)c1ccc(OC(F)(F)F)cc1)c1ccc(C(F)(F)F)cn1	3.8*	8	0	-8	1	-6	0
CCOC(=O)C1=C(C)N[C@@]2(O)c3ccccc3C(=O)[C@@]12O	0	-2	-1	5	18	-3	.
COc1cc(CNC(=O)Nc2nc(C(N)Cc3ccc(Cl)cc3)cs2)cc(OC)c1OC (stereo not drawn)	5.8*	.	.	.	.	-4	5.9*
CCOc1ccc2ccccc2c1C=NNC(=O)c1ccc([N+](=O)[O-])cc1	.	.	.	.	2	.	.
COc1ccc(C(=S)N2CCN(c3ccccc3Cl)CC2)cc1OC	0	47	-8	6	0	5	.
